Data: ChEMBL document CHEMBL4831480, “Identification of First-in-Class Inhibitors of Kallikrein-Related Peptidase 6 That Promote Oligodendrocyte Differentiation” (J Med Chem, 2021)

Biological target: T1, Kallikrein-6 (Homo sapiens, UniProt Q92876)
Experiment: Inhibition of KLK6 (unknown origin) assessed as release of AMC fluorescent product using Boc-QAR-AMC as substrate incubated for 30 mins by microplate reader; call rule not given here

| SMILES | IC50 |
| --- | --- |
| Cl.NCc1ccc(NC(=O)c2ccc(F)cc2O)cc1 | Not Active |
| Cl.NCc1ccc(NC(=O)c2cc3ccccc3[nH]2)cc1 | Not Active |
| CC(C)(C)c1ccc(O)c(CNc2ccc(CN)cc2)c1.Cl | Not Active |
| Cl.NCc1ccc(NC(=O)c2c(O)ccc3ccccc23)cc1 | Not Active |
| Cl.O=C(NC1CCNCC1)c1ccc2ccccc2c1O | Not Active |
| NCc1ccc(NC(=O)c2c[nH]c3ccccc3c2=O)cc1 | Not Active |

Biological target: T1, Kallikrein-6
Experiment: Inhibition of KLK6 (unknown origin) assessed as release of AMC fluorescent product using Boc-QAR-AMC as substrate at 10 uM incubated for 30 mins by microplate reader
Method in brief: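 KLK6 (activated with lysylendopeptidase) at 2 nM was preincubated 15 min at 37 °C with compound (10 μM screen, or a range within 0.1–100 μM) or DMSO <2%. Reaction started with Boc-QAR-AMC 100 μM in 50 mM Tris, 1 M citrate, 0.05% Brij-35, pH 7.4. AMC read at ex 360/em 460 nm for 30 min. % inhibition taken from initial rates versus DMSO; IC50 from curve fit; ≥3 independent experiments in duplicate.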

| SMILES | inhibition |
| --- | --- |
| NCc1ccc(NC(=O)c2ncccc2O)cc1 | 8.86% |
| Cc1cccc(O)c1C(=O)Nc1ccc(CN)cc1 | 7.27% |
| Cc1ccc(O)c(C(=O)Nc2ccc(CN)cc2)c1 | 26.5% |
| NCc1ccc(NC(=O)c2ccc(C(F)(F)F)cc2O)cc1 | 47% |
| NCc1ccc(NC(=O)c2ccc3ccccc3c2)cc1 | 19.8% |
| NCc1ccc(NC(=O)c2ccccc2O)cc1 | 14.8% |
| Cc1cccc(C(=O)Nc2ccc(CN)cc2)c1O | 20% |
| COc1ccc(O)c(C(=O)Nc2ccc(CN)cc2)c1 | 21.8% |
| NCc1ccc(NC(=O)c2cc(Br)ccc2O)cc1 | 30% |
